Data taken from ChEMBL document CHEMBL2177002, “Antifungal spectrum, in vivo efficacy, and structure-activity relationship of ilicicolin h” (ACS Med Chem Lett, 2012).
≈ marks a conversion by molar mass, not a printed value. Calls of active or inactive are those of the source. The rule behind the calls is not given here.

How the values were obtained:
[1] = system: Candida albicans; assay: Antifungal activity against Candida albicans MY 1055 infected in DBA/2 mouse assessed as reduction in kidney fungal burden administered as po bid for 2 days post infection measured after 4 days; assay type: functional; conditions: MY 1055, Kidney
Outline: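 DBA/2 mice infected intravenously with 5.4 × 10⁴ cfu of C. albicans MY1055. Dosed orally twice daily for 2 days in 10% aqueous DMSO at 50, 25, 12.5 and 6.25 mg/kg. Kidney Candida burden determined 4 days after infection and compared with vehicle-treated controls by Excel t test (p < 0.05). ED90 is the dose giving 90% reduction of kidney C. albicans.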

[2] = system: Saccharomyces cerevisiae; assay: Antifungal activity against Saccharomyces cerevisiae MY 2141 assessed as inhibition of whole cell oxygen consumption at 0.003 ug/mL after 15 mins; assay type: functional; conditions: MY 2141, 0.25 h
[3] = system: Meyerozyma guilliermondii; assay: Antifungal activity against Candida guilliermondii CLY 308 after 24 hrs by NCCLS broth microdilution method; assay type: functional; conditions: CLY 308, 24 h
[4] = system: Nakaseomyces glabratus; assay: Antifungal activity against Candida glabrata MY 1381 after 24 hrs by NCCLS broth microdilution method; assay type: functional; conditions: MY 1381, 24 h
[5] = system: Meyerozyma guilliermondii; assay: Antifungal activity against Candida guilliermondii CLY 346 after 24 hrs by NCCLS broth microdilution method; assay type: functional; conditions: CLY 346, 24 h
[6] = Inhibition of Saccharomyces cerevisiae MY 2141 electron transport protein complex 1/3 using glycerol-3-phosphate as substrate assessed as decrease in oxygen consumption measured for 3 mins
[7] = Inhibition of Saccharomyces cerevisiae MY 2141 electron transport protein complex 4 using ascorbate/TMPD as substrate assessed as decrease in oxygen consumption measured for 3 mins
[8] = system: Candida albicans; assay: Antifungal activity against Candida albicans after 24 hrs by NCCLS broth microdilution method in presence of 10% mouse plasma; assay type: functional
[9] = system: Candida albicans; assay: Antifungal activity against Candida albicans MY 1055 infected in DBA/2 mouse assessed as reduction in kidney fungal burden at 25 to 50 mg/kg, iv tid after 24 hrs; assay type: functional, organism-based
Outline: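 Abbreviated 24 h version of the disseminated C. albicans kidney-burden model in mice. Dosing intravenous, thrice daily, at total doses of 50 or 25 mg/kg/day. Kidney burden compared with controls by Excel t test (p < 0.05). ED90 expressed as mg/kg/day.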

[10] = system: Saccharomyces cerevisiae; assay: Antifungal activity against Saccharomyces cerevisiae MY 2141 in glucose-based medium after 24 hrs by NCCLS broth microdilution method; assay type: functional; conditions: MY 2141, 24 h
[11] = Inhibition of Saccharomyces cerevisiae MY 2141 electron transport protein complex 1/3 using ethanol as substrate assessed as decrease in oxygen consumption measured for 3 mins
[12] = system: Candida albicans; assay: Antifungal activity against Candida albicans MY 1055 assessed as inhibition of whole cell oxygen consumption at 0.003 ug/mL after 15 mins; assay type: functional; conditions: MY 1055, 0.25 h
[13] = system: Candida albicans; assay: Ratio of MIC for Candida albicans 13 harboring cytochrome b G37C mutant to MIC for wild type Candida albicans; assay type: functional
[14] = system: Candida albicans; assay: Ratio of MIC for Candida albicans 9 harboring cytochrome b G37D mutant to MIC for wild type Candida albicans; assay type: functional
[15] = system: Cryptococcus neoformans; assay: Antifungal activity against Cryptococcus neoformans MY 2061 infected in DBA/2 mouse assessed as reduction in spleen fungal burden at 50 mg/kg, po bid; assay type: functional, organism-based; design: dose 50 mg/kg
Outline: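 Mice with disseminated C. neoformans MY2061 infection (8 × 10⁵ cfu/mouse). Dosed twice daily at 100 or 50 mg/kg, oral or intraperitoneal, in 5% aqueous DMSO. Spleen burden measured as log cfu/g of spleen and compared by Excel t test (p < 0.05).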

[16] = system: Saccharomyces cerevisiae; assay: Antifungal activity against Saccharomyces cerevisiae MY 2141 in glycerol-based medium after 24 hrs by NCCLS broth microdilution method; assay type: functional; conditions: MY 2141, 24 h
[17] = Inhibition of rhesus monkey liver NADH:cytochrome c oxidoreductase; design: species or system Macaca mulatta
[18] = system: Candida albicans; assay: Antifungal activity against Candida albicans MY 1055 in glycerol-based medium after 24 hrs by NCCLS broth microdilution method; assay type: functional; conditions: MY 1055, 24 h
[19] = system: Candida albicans; assay: Ratio of MIC for Candida albicans 3 harboring cytochrome b G37D mutant to MIC for wild type Candida albicans; assay type: functional
[20] = system: Candida albicans; assay: Ratio of MIC for Candida albicans 16 harboring cytochrome b Q22E mutant to MIC for wild type Candida albicans; assay type: functional
[21] = system: Cryptococcus neoformans; assay: Antifungal activity against Cryptococcus neoformans MY 2061 after 40 hrs by NCCLS broth microdilution method; assay type: functional; conditions: MY 2061, 40 h
[22] = system: Candida tropicalis; assay: Antifungal activity against Candida tropicalis MY 1012 after 40 hrs by NCCLS broth microdilution method; assay type: functional; conditions: MY 1012, 40 h
[23] = system: Candida albicans; assay: Ratio of MIC for Candida albicans 10 harboring cytochrome b S20I mutant to MIC for wild type Candida albicans; assay type: functional
[24] = system: Aspergillus fumigatus; assay: Antifungal activity against Aspergillus fumigatus MF 5668 after 24 hrs by NCCLS broth microdilution method; assay type: functional; conditions: MF 5668, 24 h
[25] = system: Clavispora lusitaniae; assay: Antifungal activity against Candida lusitaniae MY 1396 after 24 hrs by NCCLS broth microdilution method; assay type: functional; conditions: MY 1396, 24 h
[26] = Inhibition of Saccharomyces cerevisiae MY 2141 electron transport protein complex 1/3 using NADH as substrate assessed as decrease in oxygen consumption measured for 3 mins
[27] = Half life in mouse; assay type: ADME, organism-based; conditions: in vivo
[28] = system: Candida albicans; assay: Antifungal activity against Candida albicans MY 1055 in glucose-based medium after 24 hrs by NCCLS broth microdilution method; assay type: functional; conditions: MY 1055, 24 h
[29] = Inhibition of ubiquinol:cytochrome c reductase in presence of 50% mouse plasma; assay type: cell-free
Outline: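 Cytochrome c reductase assay run with mouse plasma added at increasing percentages, up to 50%, to gauge the effect of plasma protein binding on inhibition.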

[30] = Clearance in mouse; assay type: ADME, organism-based; conditions: in vivo
[31] = system: Candida albicans; assay: Antifungal activity against Candida albicans MY 1055 infected in DBA/2 mouse assessed as reduction in kidney fungal burden administered as ip tid; assay type: functional; conditions: MY 1055, Kidney
[32] = system: Candida albicans; assay: Ratio of MIC for Candida albicans 5 harboring cytochrome b G37S mutant to MIC for wild type Candida albicans; assay type: functional
[33] = system: Candida albicans; assay: Ratio of MIC for Candida albicans 12 harboring cytochrome b Q22E mutant to MIC for wild type Candida albicans; assay type: functional
[34] = system: Cryptococcus neoformans; assay: Antifungal activity against Cryptococcus neoformans H 99 after 40 hrs by NCCLS broth microdilution method; assay type: functional; conditions: H 99, 40 h
[35] = Inhibition of rat liver NADH:cytochrome c oxidoreductase
[36] = Inhibition of Candida albicans MY 1055 NADH:cytochrome c oxidoreductase; conditions: read-out: IC50
[37] = system: Candida albicans; assay: Ratio of MIC for Candida albicans 8 harboring cytochrome b G37S mutant to MIC for wild type Candida albicans; assay type: functional
[38] = system: Candida albicans; assay: Ratio of MIC for Candida albicans 1 harboring cytochrome b G37C mutant to MIC for wild type Candida albicans; assay type: functional
[39] = Selectivity ratio of IC50 for bovine NADH:cytochrome c oxidoreductase to IC50 for Saccharomyces cerevisiae MY 2141 NADH:cytochrome c oxidoreductase
[40] = system: Nakaseomyces glabratus; assay: Antifungal activity against Candida glabrata CLY 574 after 24 hrs by NCCLS broth microdilution method; assay type: functional; conditions: CLY 574, 24 h
[41] = system: Aspergillus flavus; assay: Antifungal activity against Aspergillus flavus MF 383 after 24 hrs by NCCLS broth microdilution method; assay type: functional, organism-based

C/C=C/[C@@H]1[C@H]2C[C@@H](C)CC[C@@H]2C(C)=C[C@H]1C(=O)c1c(O)c(-c2ccc(O)cc2)c[nH]c1=O [ILICICOLIN H]
ED90 [1]: 15.4 mg/kg | inhibition at 0.003 µg/mL [2]: 100% | MIC [3]: 0.01 mg/L (≈ 0.0231 µM) | MIC [4]: 0.01 mg/L (≈ 0.0231 µM) | MIC [5]: 0.01 mg/L (≈ 0.0231 µM) | IC50 [6]: 0.02 mg/L (≈ 0.0461 µM) | IC50 [7]: > 10 mg/L | MIC [8]: > 1 mg/L | Activity [9]: Active | MIC [10]: > 50 mg/L | IC50 [11]: 0.008 mg/L (≈ 0.0185 µM) | inhibition at 0.003 µg/mL [12]: 100% | Ratio [13]: 250 | Ratio [14]: 250 | Activity [15]: Active | MIC [16]: 0.012 mg/L (≈ 0.0277 µM) | IC50 [17]: 0.5 mg/L (≈ 1.15 µM) | MIC [18]: 0.025 mg/L (≈ 0.0577 µM) | Ratio [19]: 250 | Ratio [20]: 250 | MIC [21]: 0.1 mg/L (≈ 0.231 µM) | MIC [22]: 0.01 mg/L (≈ 0.0231 µM) | Ratio [23]: 250 | MIC [24]: 0.08 mg/L (≈ 0.185 µM) | MIC [25]: 0.01 mg/L (≈ 0.0231 µM) | IC50 [26]: 0.08 mg/L (≈ 0.185 µM) | half-life [27]: 2.5 h | MIC [28]: > 50 mg/L | inhibition [29]: inactive | clearance [30]: 0.96 L/h/kg | ED90 [31]: 0.01 mg/kg | Ratio [32]: 250 | Ratio [33]: 250 | MIC [34]: 0.1 mg/L (≈ 0.231 µM) | IC50 [35]: 1.5 mg/L (≈ 3.46 µM) | IC50 [36]: 1.85 nM | Ratio [37]: 250 | Ratio [38]: 250 | Ratio IC50 [39]: > 70 | MIC [40]: 0.01 mg/L (≈ 0.0231 µM) | Activity [41]: inactive
